According to ChEMBL document CHEMBL1158468, “Synthesis, structure-activity relationships, and in vivo evaluation of N3-phenylpyrazinones as novel corticotropin-releasing factor-1 (CRF1) receptor antagonists” (J Med Chem, 2009):

Columns and labels:
[1] = target: T1, Corticotropin-releasing factor receptor 1 (Rattus norvegicus, UniProt P35353); assay: Displacement of [125I]Tyr-ovine-CRF from CRF1 receptor in rat frontal cortex homogenate by gamma counting; format: tissue-based
T1 sequence (P35353 whole entry): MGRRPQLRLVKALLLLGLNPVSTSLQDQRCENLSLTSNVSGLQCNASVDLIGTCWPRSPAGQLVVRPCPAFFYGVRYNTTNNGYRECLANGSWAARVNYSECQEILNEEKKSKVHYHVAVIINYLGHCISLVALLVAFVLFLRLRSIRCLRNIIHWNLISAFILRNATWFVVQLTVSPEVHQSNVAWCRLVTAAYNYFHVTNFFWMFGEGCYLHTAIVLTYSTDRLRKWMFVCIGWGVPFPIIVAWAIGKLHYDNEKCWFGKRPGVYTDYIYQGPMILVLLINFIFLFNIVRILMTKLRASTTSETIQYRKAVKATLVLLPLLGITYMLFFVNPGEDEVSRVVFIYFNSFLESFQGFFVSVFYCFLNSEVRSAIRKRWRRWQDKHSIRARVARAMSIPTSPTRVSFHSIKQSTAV
Outline: (§1)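 Washed homogenates of frozen rat frontal cortex (CRF1, 25 μg/well) or porcine choroid plexus (CRF2, 10 μg/well) in 50 mM Hepes pH 7.0, 10 mM MgCl2, 2 mM EGTA, protease inhibitors, 0.005% Triton X-100. Ligand 150 pM 125I-ovine-CRF (CRF1) or 100 pM 125I-sauvagine (CRF2). Incubation 2 h at 21 °C, then filtration and gamma counting. Nonspecific binding: 1 μM CRF1 reference antagonist or 1 μM α-helical CRF(9-41). IC50 from 5- or 10-point curves by nonlinear regression.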

[2] = Displacement of [125I]sauvagine from CRF2 receptor in pig choroid plexus homogenate by gamma counting; format: tissue-based, Sus scrofa; outline: as §1

| Structure (SMILES) | IC50 [1] [nM] | IC50 [2] [nM] |
| --- | --- | --- |
| COc1cc(C)c(Nc2nc(Cl)cn([C@@H](CO)C3CC3)c2=O)cc1C | 10 | – |
| CC[C@H](C1CC1)n1cc(Cl)nc(N(CC)c2cc(C)c(C)cc2C)c1=O | 1.5 | – |
| CCC(CC)n1cc(Cl)nc(Nc2c(C)cc(C)cc2C)c1=O | 2.9 | – |
| COc1cc(Br)c2c(c1)OCCN2c1nc(Cl)cn([C@H](C)C2CC2)c1=O | 19 | – |
| COc1ccc(Nc2nc(C#N)cn([C@H](C)C3CC3)c2=O)c(C(F)(F)F)n1 | 6.7 | – |
| COC[C@@H](C)n1cc(Cl)nc(Nc2cc(C)c(OC)cc2C)c1=O | 1.7 | – |
| C#Cc1cn([C@H](C)C2CC2)c(=O)c(Nc2ccc(OC)nc2C(F)(F)F)n1 | 5.6 | – |

These reach a lower IC50 [1]. Values come first.

| IC50 [1] [nM] | IC50 [2] [nM] | Structure (SMILES) |
| --- | --- | --- |
| 0.94 | – | COc1cc(Br)c2c(c1)CCN2c1nc(Cl)cn([C@H](C)C2CC2)c1=O |
| 0.62 | – | COc1cc(Cl)c2c(c1)CCN2c1nc(Cl)cn([C@H](C)C2CC2)c1=O |
| 1.1 | – | COc1cc(Cl)c(Nc2nc(Cl)cn([C@H](C)C3CC3)c2=O)c(Cl)c1 |
| 1.3 | – | COC[C@@H](C1CC1)n1cc(Cl)nc(Nc2c(C)cc(C)cc2C)c1=O |
| 0.29 | > 10000 | COC[C@H](C1CC1)n1cc(Cl)nc(Nc2cc(C)c(OC)cc2C)c1=O |
